≈ marks a conversion by molar mass, not a printed value.
Tests used:
Type in all cases: functional
Cytomegalovirus = test: The minimum inhibitory concentration was measured on HEL cells against Cytomegalovirus virus (Davis strain); settings: Human betaherpesvirus 5
Summary of the method: (§1)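 Antiviral endpoint was the concentration reducing virus plaque formation by 50% in HEL cell cultures. Values are means of two to six independent determinations.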

HEL [1] = test: The […] was measured on HEL cells in cell growth; settings: Homo sapiens
Vaccinia virus = test: The minimum inhibitory concentration was measured on E6SM cells against Vaccinia virus; settings: Orthopoxvirus vaccinia
Summary of the method: (§2)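 Antiviral endpoint was the concentration reducing virus-induced cytopathicity by 50% in […] cell cultures. Values are means of two to six independent determinations.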

E6SM = test: The minimum inhibitory concentration was measured on E6SM cells for morphological alteration; settings: Homo sapiens
Summary of the method: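 In uninfected E6SM cells, the value is the concentration giving a microscopically detectable change in normal cell morphology. Values are means of two to six independent determinations.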

[2] = The minimum inhibitory concentration was measured against Herpes simplex virus type 1 (KOS strain) on E6SM cells; settings: Human alphaherpesvirus 1; summary of the method: as §2
Human alphaherpesvirus 3 [3] = test: The minimum inhibitory concentration was measured on HEL cells against Varicella zoster virus (OKA strain); settings: Human alphaherpesvirus 3, oka; summary of the method: as §1
[4] = The minimum inhibitory concentration was measured on E6SM cells against Herpes simplex virus type 1 (McIntyre strain); settings: Human alphaherpesvirus 1; summary of the method: as §2
Human alphaherpesvirus 1 [5] = test: The minimum inhibitory concentration was measured on E6SM cells against TK-Herpes simplex virus type 1 (B2006 strain); summary of the method: as §2
Human betaherpesvirus 5 = test: The minimum inhibitory concentration was measured on HEL cells against Cytomegalovirus virus (AD-169 strain); summary of the method: as §1
Human alphaherpesvirus 1 [6] = test: The minimum inhibitory concentration was measured on E6SM cells against TK+/TK-Herpes simplex virus type 1 (VMW1837 strain); summary of the method: as §2
Human alphaherpesvirus 3 [7] = test: The minimum inhibitory concentration was measured on HEL cells against TK-Varicella zoster virus (YS-R strain); settings: Human alphaherpesvirus 3, ys-r; summary of the method: as §1
Human alphaherpesvirus 3 [8] = test: The minimum inhibitory concentration was measured on HEL cells against TK-Varicella zoster virus (07/1 strain); summary of the method: as §1
Human alphaherpesvirus 1 [9] = test: The minimum inhibitory concentration was measured on E6SM cells against Herpes simplex virus type 1 (F strain); summary of the method: as §2
Human alphaherpesvirus 3 [10] = test: The minimum inhibitory concentration was measured on HEL cells against Varicella zoster virus (YS strain); summary of the method: as §1
HEL [11] = test: The minimum inhibitory concentration was measured on HEL cells against TK-Varicella zoster virus (YS-R strain); (<400>100); settings: Homo sapiens; summary of the method: as §1
HEL [12] = test: The minimum inhibitory concentration was measured on HEL cells against Cytomegalovirus virus (AD-169 strain); (<400>100); settings: Homo sapiens; summary of the method: as §1
HEL [13] = test: The minimum inhibitory concentration was measured on HEL cells against Cytomegalovirus virus (Davis strain); (<400>100); settings: Homo sapiens; summary of the method: as §1

Row | SMILES | MIC (Cytomegalovirus) [µg/mL] | MIC (HEL [1]) [µg/mL] | MIC (Vaccinia virus) [µg/mL] | MIC (E6SM) [µg/mL] | MIC [2] [µg/mL] | MIC (Human alphaherpesvirus 3 [3]) [µg/mL] | MIC [4] [µg/mL] | MIC (Human alphaherpesvirus 1 [5]) [µg/mL] | MIC (Human betaherpesvirus 5) [µg/mL] | MIC (Human alphaherpesvirus 1 [6]) [µg/mL] | MIC (Human alphaherpesvirus 3 [7]) [µg/mL] | MIC (Human alphaherpesvirus 3 [8]) [µg/mL] | MIC (Human alphaherpesvirus 1 [9]) [µg/mL] | MIC (Human alphaherpesvirus 3 [10]) [µg/mL] | MIC (HEL [11]) [µg/mL] | MIC (HEL [12]) [µg/mL] | MIC (HEL [13]) [µg/mL]
1 | OCC(CO)OCN1CNc2c1nc1nc(-c3ccc(-c4ccccc4)cc3)cn1c2O | > 50 | > 200 | > 70 | > 85 | 0.02 (≈ 0.0461 µM) | 10 (≈ 23.1 µM) | 0.001 (≈ 0.00231 µM) | > 60 | > 50 | 2.7 (≈ 6.23 µM) | 20 (≈ 46.1 µM) | 25 (≈ 57.7 µM) | 0.01 (≈ 0.0231 µM) | > 50 |  |  | 
2 | OCCOCN1CNc2c1nc1nc(-c3ccc(-c4ccccc4)cc3)cn1c2O |  | > 200 | > 70 | ≥ 70 | 1.3 (≈ 3.22 µM) | 65 (≈ 161 µM) | 0.7 (≈ 1.74 µM) |  |  | > 55 |  | 100 (≈ 248 µM) | 2 (≈ 4.96 µM) | 40 (≈ 99.1 µM) | > 100 | > 100 | > 100
3 | Cc1cn2c(O)c3c(nc2n1)N(COCCO)CN3 | > 50 | > 200 | > 190 | > 190 | 0.8 (≈ 3.02 µM) | 4.6 (≈ 17.3 µM) | 1 (≈ 3.77 µM) | 127 (≈ 479 µM) | > 50 | 40 (≈ 151 µM) | 70 (≈ 264 µM) | > 50 | 0.58 (≈ 2.19 µM) | 9.4 (≈ 35.4 µM) |  |  | 
4 | Nc1nc2c(ncn2COCCO)c(=O)[nH]1 [ACYCLOVIR] |  | > 200 | > 180 | 350 (≈ 1550 µM) | 0.02 (≈ 0.0888 µM) | 0.18 (≈ 0.799 µM) | 0.07 (≈ 0.311 µM) | 70 (≈ 311 µM) | 13.2 (≈ 58.6 µM) | 5 (≈ 22.2 µM) | 4.7 (≈ 20.9 µM) | 13.7 (≈ 60.8 µM) | 0.004 (≈ 0.0178 µM) | 0.38 (≈ 1.69 µM) |  |  | 
5 | O=c1[nH]c(=O)n([C@H]2C[C@H](O)[C@@H](CO)O2)cc1/C=C/Br [BRIVUDINE] | > 20 | 60 (≈ 180 µM) | 0.22 (≈ 0.66 µM) | > 350 | 0.003 (≈ 0.00901 µM) | 0.005 (≈ 0.015 µM) | 0.006 (≈ 0.018 µM) | 15 (≈ 45 µM) | > 20 | 52 (≈ 156 µM) | 20 (≈ 60 µM) | 17.5 (≈ 52.5 µM) | 0.005 (≈ 0.015 µM) | 0.003 (≈ 0.00901 µM) |  |  | 
6 | Nc1nc2c(ncn2COC(CO)CO)c(=O)[nH]1 [GANCICLOVIR] | 0.9 (≈ 3.53 µM) | > 200 | > 80 | > 270 | 0.003 (≈ 0.0118 µM) | 0.5 (≈ 1.96 µM) | 0.004 (≈ 0.0157 µM) | 4.5 (≈ 17.6 µM) | 1.5 (≈ 5.88 µM) | 0.08 (≈ 0.313 µM) | 1.4 (≈ 5.49 µM) | 1.5 (≈ 5.88 µM) | 0.004 (≈ 0.0157 µM) | 1.4 (≈ 5.49 µM) |  |  | 
7 | O=c1[nH]c(=O)n([C@H]2C[C@H](O)[C@@H](CO)O2)cc1I [IDOXURIDINE] |  |  | > 20 | ≥ 400 | 20 (≈ 56.5 µM) |  | 4 (≈ 11.3 µM) |  |  | 20 (≈ 56.5 µM) |  |  | 7 (≈ 19.8 µM) |  |  |  | 
8 | NC(=O)c1ncn([C@@H]2O[C@H](CO)[C@@H](O)[C@H]2O)n1 [RIBAVIRIN] |  |  | 28 (≈ 115 µM) | 400 (≈ 1640 µM) | 46 (≈ 188 µM) |  | 16 (≈ 65.5 µM) | 53 (≈ 217 µM) |  | 115 (≈ 471 µM) |  |  | 23 (≈ 94.2 µM) |  |  |  | 

Source: ChEMBL document CHEMBL1127471, “Tricyclic analogues of acyclovir and ganciclovir. Influence of substituents in the heterocyclic moiety on the antiviral activity” (1994)
